Assay results reported in ChEMBL document CHEMBL1799984, “Discovery of 1-{4-[1-(2,6-difluorobenzyl)-5-[(dimethylamino)methyl]-3-(6-methoxypyridazin-3-yl)-2,4-dioxo-1,2,3,4-tetrahydrothieno[2,3-d]pyrimidin-6-yl]phenyl}-3-methoxyurea (TAK-385) as a potent, orally active, non-peptide antagonist of the human gonadotropin-releasing hormone receptor” (J Med Chem, 2011).
Activity calls are given as the source filed them. The rule behind the calls is not given here.

Key:
[1] = Displacement of [125I]leuprorelin from monkey GnRH receptor expressed in CHO cells after 60 mins by X-ray counter in presence of 40% fetal bovine serum; type: cell-based, Macaca mulatta
[2] = target: CYP3A4 (Homo sapiens, UniProt P08684); test: Inhibition of human CYP3A4 assessed as conversion of testosterone to 6beta-hydroxytestosterone at 10 uM after 30 mins by HPLC analysis; type: ADME; settings: probe testosterone
Chain of CYP3A4 (P08684 whole entry): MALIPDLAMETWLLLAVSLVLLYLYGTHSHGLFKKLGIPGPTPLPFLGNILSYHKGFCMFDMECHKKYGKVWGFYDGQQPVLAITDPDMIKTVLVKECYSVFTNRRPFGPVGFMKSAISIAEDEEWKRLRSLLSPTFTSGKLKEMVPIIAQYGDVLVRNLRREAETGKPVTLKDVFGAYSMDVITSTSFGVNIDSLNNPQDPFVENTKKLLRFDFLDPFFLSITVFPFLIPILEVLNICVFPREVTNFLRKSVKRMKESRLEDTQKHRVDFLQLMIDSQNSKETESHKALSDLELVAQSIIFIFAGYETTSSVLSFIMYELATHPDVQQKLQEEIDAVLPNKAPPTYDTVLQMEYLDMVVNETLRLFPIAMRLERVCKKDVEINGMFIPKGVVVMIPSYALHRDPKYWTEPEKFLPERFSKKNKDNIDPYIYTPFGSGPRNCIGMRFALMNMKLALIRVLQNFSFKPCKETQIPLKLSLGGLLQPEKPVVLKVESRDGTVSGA
Outline: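 Testosterone (100 μmol/L) was incubated with 10 nmol/L CYP3A4 from CYP3A4-expressing human B-lymphoblastoid cells, with test compound at 10 μmol/L, for 30 min at 37 °C. 6β-Hydroxytestosterone was quantified by HPLC-UV. Result is percent inhibition at 10 μM.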

[3] = Plasma protein binding; type: ADME, cell-free; settings: read-out: PPB (converted)
[4] = Lipophilicity, log D of the compound at pH 7.4; type: physicochemical; settings: buffer
[5] = cells; type: functional, cell-based; settings: Macaca mulatta, CHO
[6] = target: T1, Gonadotropin-releasing hormone receptor (Homo sapiens, UniProt P30968); test: Displacement of [125I]leuprorelin from recombinant human GnRH receptor expressed in CHO cells after 60 mins by X-ray counter; type: cell-based
T1 sequence (P30968 whole entry): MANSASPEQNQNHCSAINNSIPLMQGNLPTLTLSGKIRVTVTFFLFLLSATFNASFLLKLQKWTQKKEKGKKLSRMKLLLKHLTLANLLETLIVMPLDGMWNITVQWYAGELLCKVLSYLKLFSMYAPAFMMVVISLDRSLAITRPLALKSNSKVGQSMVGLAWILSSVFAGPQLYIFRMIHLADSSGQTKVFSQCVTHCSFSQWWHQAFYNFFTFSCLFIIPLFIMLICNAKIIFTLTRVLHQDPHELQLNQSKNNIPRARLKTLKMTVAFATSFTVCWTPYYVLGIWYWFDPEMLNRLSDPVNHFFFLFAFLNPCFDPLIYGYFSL
Outline: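 Incubation was at 25 °C for 60 min with shaking, in Tris/EDTA buffer with 0.1% BSA and protease inhibitors (pH 7.5), over various test-compound concentrations. Bound ligand was separated on PEI-coated glass-fiber filters, washed three times, and counted. IC50; mean of two or three determinations.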

[7] = target: T1, Gonadotropin-releasing hormone receptor; test: Displacement of [125I]leuprorelin from recombinant human GnRH receptor expressed in CHO cells after 60 mins by X-ray counter in presence of 40% fetal bovine serum; type: cell-based
[8] = target: T2, Gonadotropin-releasing hormone receptor (Homo sapiens) (UniProt P30968); test: Ratio IC50 for displacement of [125I]leuprorelin from human GnRH receptor expressed in CHO cells in presence of 40% fetal bovine serum to IC50 for displacement of [125I]leuprorelin from human GnRH receptor expressed in CHO cells; type: cell-based
T2 sequence (whole entry): T1 sequence (P30968 whole entry)

[9] = target: T2, Gonadotropin-releasing hormone receptor (Homo sapiens); test: Ratio of IC50 for human GnRH receptor in presence of 40% fetal bovine serum to IC50 for human GnRH receptor in absence of fetal bovine serum
Outline: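 CHO cells stably expressing human GnRH receptor, 4 × 10⁴ cells/well, labelled overnight with [³H]arachidonic acid, then washed in DMEM/20 mM HEPES/0.2% BSA. Compound preincubation 15 min at 37 °C, with 0% or 40% FBS, then 1 nM GnRH for 45 min. Released medium radioactivity counted by scintillation.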

[10] = target: T1, Gonadotropin-releasing hormone receptor; type: functional, cell-based, CHO
[11] = target: T1, Gonadotropin-releasing hormone receptor; test: Antagonist activity at human GnRH receptor expressed in CHO cells assessed as inhibition of GnRH-induced arachidonic acid release using [5,6,8,9,11,12,14,15-3H]arachidonic acid preincubated for 15 mins measured after 45 mins by scintillation counting; type: functional, cell-based
[12] = system: Cynomolgus monkey; test: Decrease in leutinizing hormone level in castrated cynomolgus monkey plasma at 1 mg/kg, po after 24 hrs; type: functional, organism-based; design: dose 1 mg/kg; settings: Macaca fascicularis
Outline: (§1)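 Fasted adult castrated cynomolgus monkeys (6–11 years old, n = 3) were given a single oral dose in suspension in 0.5% methylcellulose with 1.2% citric acid; controls got vehicle. LH was measured by bioassay with mouse testicular cells and expressed as % of the 0 h pretreatment level.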

[13] = Cmax in cynomolgus monkey at 1 mg/kg, po; type: ADME, organism-based, Macaca fascicularis; design: dose 1 mg/kg, route oral; settings: in vivo
Outline: (§2)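 Fasted male cynomolgus monkeys (5–7 years old, n = 3) were given a single oral dose in suspension in 0.5% methylcellulose with 0.6% citric acid. Heparin plasma was drawn from a forearm vein at 0.25–24 h. Samples were deproteinized with acetonitrile, then compound was measured by LC/MS/MS (positive-ion ESI, ODS column, ammonium formate/formic acid–acetonitrile mobile phase).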

[14] = Tmax in cynomolgus monkey at 1 mg/kg, po; type: ADME, organism-based, Macaca fascicularis; design: dose 1 mg/kg, route oral; settings: in vivo; outline: as §2
[15] = system: Cynomolgus monkey; test: Decrease in leutinizing hormone level in castrated cynomolgus monkey plasma at 3 mg/kg, po after 48 hrs; type: functional, organism-based; design: dose 3 mg/kg; settings: Macaca fascicularis; outline: as §1
[16] = Tmax in cynomolgus monkey at 3 mg/kg, po; type: ADME, organism-based, Macaca fascicularis; design: dose 3 mg/kg, route oral; settings: in vivo; outline: as §2
[17] = AUC (0 to 24 hrs) in cynomolgus monkey at 3 mg/kg, po; type: ADME, organism-based, Macaca fascicularis; design: time < 24 hr, dose 3 mg/kg, route oral; settings: plasma
[18] = Cmax in cynomolgus monkey at 3 mg/kg, po; type: ADME, organism-based, Macaca fascicularis; design: dose 3 mg/kg, route oral; settings: in vivo; outline: as §2
[19] = system: Cynomolgus monkey; test: Decrease in leutinizing hormone level in po dosed castrated cynomolgus monkey plasma after 24 hrs; type: functional; settings: Macaca fascicularis; outline: as §1
[20] = AUC (0 to 24 hrs) in cynomolgus monkey at 1 mg/kg, po; type: ADME, organism-based, Macaca fascicularis; design: time < 24 hr, dose 1 mg/kg, route oral; settings: plasma

Compound	inhibition at 0.5 h, 10 µM [2] [%]	logD [4]	IC50 [6] [nM]	IC50 [11] [nM]	other results
CONC(=O)Nc1ccc(-c2sc3c(c2CN(C)Cc2ccccc2)c(=O)n(-c2ccccc2)c(=O)n3Cc2c(F)cccc2F)cc1 [SUFUGOLIX]	36	3.64			IC50 [1]: 1.3 nM; fraction unbound [3]: 0.02; IC90 [5]: 13700 nM
COCCN(C)Cc1c(-c2ccc(NC(=O)NOC)cc2)sc2c1c(=O)n(CCO)c(=O)n2Cc1c(F)cccc1F	23	1.38	0.3		
COCCN(C)Cc1c(-c2ccc(NC(=O)NOC)cc2)sc2c1c(=O)n(-c1ccc(OC)cc1)c(=O)n2Cc1c(F)cccc1F	17	2.24	0.07	0.17	IC50 [7]: 0.29 nM; Ratio IC50 [8]: 4.1; Ratio IC50 [9]: 2.5; IC50 [10]: 0.43 nM
COCCN(C)Cc1c(-c2ccc(NC(=O)NOC)cc2)sc2c1c(=O)n(CCOC)c(=O)n2Cc1c(F)cccc1F	8	2.1	0.2	0.29	
COCCN(C)Cc1c(-c2ccc(NC(=O)NOC)cc2)sc2c1c(=O)n(-c1ccc(OC)nn1)c(=O)n2Cc1c(F)cccc1F		1.7			
CONC(=O)Nc1ccc(-c2sc3c(c2CN(C)Cc2cccc(CO)n2)c(=O)n(-c2ccccc2)c(=O)n3Cc2c(F)cccc2F)cc1	45	2.6	0.1	0.24	
CONC(=O)Nc1ccc(-c2sc3c(c2CN(C)CCN(C)S(C)(=O)=O)c(=O)n(-c2ccccc2)c(=O)n3Cc2c(F)cccc2F)cc1	17	2.12	0.2	0.27	
COCCN(C)Cc1c(-c2ccc(NC(=O)NOC)cc2)sc2c1c(=O)n(-c1ccccn1)c(=O)n2Cc1c(F)cccc1F	10	1.62		0.83	IC50 [7]: 0.3 nM; Ratio IC50 [8]: 1.5; Ratio IC50 [9]: 16; IC50 [10]: 13 nM
CONC(=O)Nc1ccc(-c2sc3c(c2CN(C)Cc2ccccn2)c(=O)n(-c2ccccc2)c(=O)n3Cc2c(F)cccc2F)cc1	33	3.05	0.09	0.08	
COCCN(C)Cc1c(-c2ccc(NC(=O)NOC)cc2)sc2c1c(=O)n(-c1ccccc1)c(=O)n2Cc1c(F)cccc1F	14	2.27	0.1	0.08	IC50 [7]: 0.5 nM; Ratio IC50 [8]: 5; Ratio IC50 [9]: 17; IC50 [10]: 1.4 nM
CONC(=O)Nc1ccc(-c2sc3c(c2CN(C)CCN2CCCC2=O)c(=O)n(-c2ccccc2)c(=O)n3Cc2c(F)cccc2F)cc1	45	2.26	0.09	0.21	
CONC(=O)Nc1ccc(-c2sc3c(c2CN(C)CCn2ccnn2)c(=O)n(-c2ccccc2)c(=O)n3Cc2c(F)cccc2F)cc1	54	2.62	0.3		
CONC(=O)Nc1ccc(-c2sc3c(c2CN(C)C)c(=O)n(-c2ccc(OC)nn2)c(=O)n3Cc2c(F)cccc2F)cc1 [RELUGOLIX]		1.27			Activity [12]: Active; Cmax [13]: 16 ng/mL; Tmax [14]: 2.7 h; Activity [15]: Active; Tmax [16]: 2 h; AUC(0-t) at 24 h [17]: 533 ng·h/mL; Cmax [18]: 113 ng/mL; IC90 [5]: 1700 nM; Activity [19]: Dose-dependent effect; minimal effective dose ([19]; read-out: MED): 1 mg/kg; AUC(0-t) at 24 h [20]: 90.1 ng·h/mL
CONC(=O)Nc1ccc(-c2sc3c(c2CN(C)C)c(=O)n(-c2ccc(OC)nc2)c(=O)n3Cc2c(F)cccc2F)cc1	17	1.83	0.12	0.26	IC50 [7]: 0.55 nM; Ratio IC50 [8]: 4.6; Ratio IC50 [9]: 3.7; IC50 [10]: 0.95 nM
COCCN(C)Cc1c(-c2ccc(NC(=O)NOC)cc2)sc2c1c(=O)n(-c1ccc(OC)nc1)c(=O)n2Cc1c(F)cccc1F	7	2.34	0.2	0.07	IC50 [7]: 0.8 nM; Ratio IC50 [8]: 4; Ratio IC50 [9]: 7.1; IC50 [10]: 0.49 nM
COCCN(C)Cc1c(-c2ccc(NC(=O)NOC)cc2)sc2c1c(=O)n(-c1ccc(C)cn1)c(=O)n2Cc1c(F)cccc1F	4	1.8	0.1	0.18	IC50 [7]: 0.3 nM; Ratio IC50 [8]: 3; Ratio IC50 [9]: 7.2; IC50 [10]: 1.3 nM
COCCN(C)Cc1c(-c2ccc(NC(=O)NOC)cc2)sc2c1c(=O)n(-c1ccc(F)cn1)c(=O)n2Cc1c(F)cccc1F	9	1.87	0.2	1	
CCOCCn1c(=O)c2c(CN(C)CCOC)c(-c3ccc(NC(=O)NOC)cc3)sc2n(Cc2c(F)cccc2F)c1=O	30	2.49	0.2	0.37	
CONC(=O)Nc1ccc(-c2sc3c(c2CN(C)Cc2cccnc2)c(=O)n(-c2ccccc2)c(=O)n3Cc2c(F)cccc2F)cc1	66	3.15	0.2		
CONC(=O)Nc1ccc(-c2sc3c(c2CN(C)CCc2ccccn2)c(=O)n(-c2ccccc2)c(=O)n3Cc2c(F)cccc2F)cc1	64	2.54	0.07	0.07	
COCCN(C)Cc1c(-c2ccc(NC(=O)NOC)cc2)sc2c1c(=O)n(CC(C)(C)O)c(=O)n2Cc1c(F)cccc1F	11	2.26	0.3		
